High-throughput results (PubChem)
In the library only some 1.6% were active in any assay of this set; here they are far more common.
SR-BI DiI-HDL act: SR-BI HDL lipid transfer activation; CHO ldlA[mSR-BI] cells, DiI-HDL uptake fluorescence, 3 h; 100 = double the neutral-control signal; activation, % at 12.5 µM; hit rate 0.096% among 320,000; AID 504775;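 active = mean replicate activation of at least 60% and every replicate at or above 60%; inconclusive = mean or all-replicate condition met, but not both; inactive = mean below 60% and not all replicates reaching 60%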
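System: LDL receptor-deficient CHO ldlA cells overexpressing murine SR-BI | Timing: 3 h uptake period with compound, 37 °C | Medium: HEPES-buffered (25 mM, pH 7.4) F12 plus 0.5% BSA | Dosing: Single-point compound dose | Signal: Bottom-read fluorescence, 550/595 nm | Read-out: Retained DiI signal reflecting DiI-HDL uptake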
PvdQ inh: blocks Pseudomonas aeruginosa PvdQ acylase activity. AID 488965. inhibition, % at 10 µM. purified PvdQ acylase, fluorescence plate reader. hit rate 0.063% among 340,000; in the data active = inhibition above about 30%, passing the limit was not always enough; inconclusive = no clear call, values can overlap the other calls
S100A4 inh HTS: S100A4-myosin IIA interaction inhibition | AID 652163 | inhibition, % at 10.7 µM | S100A4/TAMRA-MyoIIA peptide fluorescence polarization | hit rate 0.14% among 360,000 | P26447;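 active = mean inhibition of at least 70% across replicates, with every replicate also reaching that level; inconclusive = mean inhibition reaches 70% but some replicates fall short; inactive = mean inhibition below 70%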
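Material: S100A4 monomer protein / Buffer or medium: 50 mM HEPES pH 7.2, 10 mM CaCl2, 100 mM KCl / Times: 5 min incubation before reading / Benchmarks: neutral control DMSO, positive control TFP / Reagent: labelled myosin peptide probe, 5 nM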
RAD54 branch: blocks human RAD54 Holliday junction branch migration. hit rate 0.14% among 360,000. FAM/BHQ fluorescence. inhibition, % at 10.4 µM;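 active = mean normalized replicate activity at least 40 and at least half of replicates scoring 40 or more; inconclusive = only one of the two criteria met; inactive = mean below 40 and under half of replicates reaching 40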;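 note: inhibitors cause a drop in the FAM fluorescence signal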
Target sequence (Q92698 whole entry, looked up): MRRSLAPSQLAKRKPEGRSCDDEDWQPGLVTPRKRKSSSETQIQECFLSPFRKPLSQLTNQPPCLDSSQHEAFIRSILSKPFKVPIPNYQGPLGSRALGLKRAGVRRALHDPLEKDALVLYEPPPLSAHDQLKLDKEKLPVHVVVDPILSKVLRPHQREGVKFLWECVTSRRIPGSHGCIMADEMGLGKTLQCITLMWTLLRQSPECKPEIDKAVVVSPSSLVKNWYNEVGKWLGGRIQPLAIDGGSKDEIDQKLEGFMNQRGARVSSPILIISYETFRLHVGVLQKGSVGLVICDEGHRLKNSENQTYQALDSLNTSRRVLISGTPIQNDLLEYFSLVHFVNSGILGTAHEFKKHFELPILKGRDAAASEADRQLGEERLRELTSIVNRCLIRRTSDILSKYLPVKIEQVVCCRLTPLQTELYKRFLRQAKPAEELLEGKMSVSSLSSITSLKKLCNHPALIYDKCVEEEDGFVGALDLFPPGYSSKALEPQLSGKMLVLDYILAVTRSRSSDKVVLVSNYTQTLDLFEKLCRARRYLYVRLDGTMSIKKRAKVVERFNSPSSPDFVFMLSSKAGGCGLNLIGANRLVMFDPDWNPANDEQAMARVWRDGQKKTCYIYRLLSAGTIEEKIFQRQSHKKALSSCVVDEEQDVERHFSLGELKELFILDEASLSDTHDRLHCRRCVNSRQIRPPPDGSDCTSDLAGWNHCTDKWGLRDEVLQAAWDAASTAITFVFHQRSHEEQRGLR
dFosB act-1: activators of mouse delta FosB homodimer. P13346. purified delta FosB, TAMRA-CDK5 oligo fluorescence polarization; percent of positive-control signal above neutral wells. activation, % at 25 µM. hit rate 0.99% among 340,000. AID 493131;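 active = mean activation above about 17%, with every replicate also reaching it, limit read from the data, passing the limit was not always enough; inconclusive = only one of the two conditions met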
SR-BI HDL uptake: inhibitors of mouse SR-BI mediated HDL lipid uptake. AID 488896. inhibition, % at 12.5 µM. ldlA[mSR-BI] CHO cells, DiI-HDL uptake fluorescence, 3 h. hit rate 0.96% among 320,000;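 active = mean replicate inhibition of at least 70% and a set share of replicates each scoring 70 or more; inconclusive = meets just one of the two criteria; inactive = fails both criteria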
dFosB act-2: enhances mouse delta FosB homodimer binding to DNA | shares compounds with dFosB act-1 | purified delta FosB, TAMRA-CDK5 oligo fluorescence polarization; normalised: neutral wells 0, positive control 100 | activation, % at 24.9 µM | 2,400 tested, under 10 active;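 active = highest replicate activation at or above 34% and every replicate reaching that threshold; inconclusive = meets only one of the two criteria; inactive = meets neither criterion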;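 note: higher polarization means more probe DNA bound by delta FosB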
A number is an active result; – = inactive; ? = inconclusive; · = no result given.

SMILES	SR-BI DiI-HDL act	PvdQ inh	S100A4 inh HTS	RAD54 branch	dFosB act-1	SR-BI HDL uptake	dFosB act-2
COc1ccc(NC(=O)Cn2nnc(C(=O)NCCc3ccccc3)c2N)cc1	–	–	–	·	29	–	–
COc1ccc(CC(=O)Nc2ccc(-c3noc(-c4ccc(Cl)cc4)n3)cc2)cc1	–	–	·	–	60	–	–
Cc1c(C(=O)OCC(=O)N2CC(=O)Nc3ccccc32)oc2ccccc12	–	–	·	–	32.6	–	–
COc1ccc(NC(=O)Nc2ccc3c(c2)C(=O)N([C@H](C)CO)C[C@H](C)[C@@H](CN(C)S(=O)(=O)c2cn(C)cn2)OCCCC[C@@H](C)O3)cc1	·	·	·	–	·	·	·
COc1ccc(N(C(=O)c2snc(C(N)=O)c2N)C(C(=O)NC2CCCCC2)c2ccc(F)cc2)c(OC)c1 (stereo unspecified)	–	–	–	–	40.4	–	–
Cn1c(N)c(C(=O)CSc2nn(-c3ccc(F)cc3)c(=S)s2)c(=O)n(C)c1=O	–	–	–	–	52	–	–
COc1ccc(CC(=O)Nc2ccc(NC(=O)c3ccccc3F)cc2)cc1	–	–	–	·	20	–	–
COc1ccc(C(=O)N2CCOC2CNC(=O)C(=O)NCc2ccc3c(c2)OCO3)cc1 (stereo unspecified)	–	–	–	·	–	–	·
Cc1ccc(C)c(-n2nnnc2SCC(=O)c2ccc3c(c2)NC(=O)CO3)c1	–	–	·	–	68	–	–
O=[N+]([O-])c1ccc(Nc2nc(NCCO)nc(N3CCCC3)n2)cc1	–	–	–	·	–	–	·
CCCCN(CC)CCCNC(=O)c1cc2c(=O)[nH]c3ccccc3c2s1	–	–	–	–	–	–	·
CN(CC(=O)Nc1c(Cl)cccc1Cl)C(=O)CNC(=O)c1sc2ccccc2c1Cl	–	–	–	–	35	–	–
COc1ccc(C)c2sc(NC(=O)c3cccc(N4C(=O)CCC4=O)c3)nc12	–	–	–	–	52.7	–	–
c1ccc2c(N3CCCC3)nc(-c3ccncc3)nc2c1	–	–	·	·	–	–	·
COc1ccc(-c2cc3c(=O)n(CC(=O)Nc4ccc(Cl)cc4)ncn3n2)cc1	–	–	–	·	31	–	–
O=C(CSc1nc2sc3c(c2c(=O)n1-c1ccccc1)CCCC3)NCc1ccco1	–	–	–	–	52	–	–
CCN(CC(=O)NCc1ccc(Cl)cc1)S(=O)(=O)c1ccc(F)cc1	–	–	–	–	–	–	·
COc1cc(/C=N/NC(=O)c2ccc(COc3cc(C)ccc3C(C)C)cc2)cc(OC)c1O	–	–	·	·	–	–	·
CN(C)CCN(C(=O)c1ccc(C(=O)c2ccccc2)cc1)c1nc2cc3c(cc2s1)OCCO3	–	–	–	–	24	–	–
Cc1ccc(Nc2nc(N)c3ccccc3n2)cc1C	–	–	–	–	42.4	–	–
Cc1noc(C)c1S(=O)(=O)Nc1ccc2c(c1)CC(=O)N([C@H](C)CO)C[C@@H](C)[C@H](CN(C)CC1CCCCC1)O2	·	·	–	–	·	·	·
CC/C(=N\NC(=O)CSCc1ccccc1Br)c1ccc2c(c1)OCCO2	–	–	·	–	20	–	–
O=C1CN(C(=O)COC(=O)c2oc3ccccc3c2COc2ccccc2)c2ccccc2N1	–	–	·	–	–	–	·
CCCC(=O)Nc1ccc2c(c1)C(=O)N(C)C[C@@H](OC)[C@H](C)CN(C(=O)Cc1cccnc1)[C@H](C)CO2	·	·	–	–	·	·	·
O=C(C[C@@H]1C/C=C\C[C@@H](Cc2ccc(F)cc2)C(=O)OC[C@@H](Cc2ccccc2)NC1=O)N[C@H](CO)Cc1ccccc1	–	–	–	–	32	–	–
SMILES	SR-BI DiI-HDL act	PvdQ inh	S100A4 inh HTS	RAD54 branch	dFosB act-1	SR-BI HDL uptake	dFosB act-2
O=C(NCC[C@H]1CC[C@@H](NC(=O)C2CC2)[C@@H](CO)O1)c1cnccn1	·	·	–	–	·	·	·
Cc1cc(CN(C)Cc2ccc(OCC(O)CN(C)Cc3ccccc3)cc2)on1 (stereo unspecified)	–	–	–	–	–	–	·
CCOc1ccc(S(=O)(=O)N(C)c2ccc(OCC(=O)N3c4ccc(C)cc4C4CN(C)CCC43)cc2)cc1 (stereo unspecified)	–	–	–	–	33.6	–	–
CO[C@H]1CN(C)C(=O)c2ccc(NC(C)=O)cc2OC[C@H](C)N(Cc2cc(F)ccc2F)C[C@H]1C	·	·	–	–	·	·	·
COc1ccc(Nc2nc(NN)nc(Nc3ccc(OC)cc3)n2)cc1	–	–	–	–	24.9	–	–
O=C(Nc1nc(-c2nc3ccccc3s2)cs1)c1ccco1	–	–	–	–	78	–	–
CN(C)c1nc(NCc2ccccc2)nc(N/N=C/c2ccc(Cl)cc2Cl)n1	–	–	·	·	17	–	–
O=C(Cc1cccc2ccccc12)NNC(=O)Nc1cccc(Cl)c1	–	–	·	–	31	–	–
COc1ccc(CC(=O)Nc2ccc(-c3noc(COc4ccccc4C)n3)cc2)cc1	–	–	·	–	–	–	·
COc1ccc(NC(=O)N2CCC3(CC2)CN(C(C)=O)[C@H](CO)c2[nH]c4cc(OC)ccc4c23)cc1	·	·	–	·	·	·	·
O=C(CSc1nnc(-c2ccncc2)n1Cc1ccco1)Nc1nc(-c2ccccc2)cs1	–	–	·	–	33.0	–	–
CCCNC(=O)N(C)C[C@@H]1Oc2cc(-c3ccccc3F)ccc2S(=O)(=O)N([C@@H](C)CO)C[C@@H]1C	·	·	–	–	·	·	·
CN(C)C(=O)C[C@H]1C[C@@H]2c3cc(NC(=O)Nc4ccc(C(F)(F)F)cc4)ccc3O[C@@H]2[C@@H](CO)O1	·	·	–	–	·	·	·
COC(=O)c1ccc(C(=O)Nc2ccc3nc(-c4cccnc4)[nH]c3c2)cc1	–	–	·	–	47	–	–
CCC(=O)Nc1ccc(/C(C)=N/NC(=O)c2c(Br)c(C)nn2C)cc1	–	–	–	–	–	–	·
Cc1ccc(NC(=O)c2ccc(-c3nn(C)c(=O)c4ccccc34)cc2)cc1	–	–	–	–	–	–	·
COc1ccc(-c2cc(-c3cccs3)c(C#N)c(SCC(=O)NCc3ccco3)n2)cc1	–	–	·	–	47.2	–	–
CNC(=O)C[C@H]1CC[C@@H]2[C@H](COC[C@@H](O)CN2C(=O)Nc2cccc(OC)c2)O1	·	·	–	–	·	·	·
CN(C)CCCNC(=O)C[C@H]1CC[C@H](NS(=O)(=O)c2ccccc2)[C@H](CO)O1	·	·	–	–	·	·	·
CS(=O)(=O)N(Cc1ccc(Cl)cc1)c1ccc(C(=O)N/N=C/c2cc3ccccc3nc2Cl)cc1	–	–	·	–	41	–	–
O=C(CSc1ncnc2[nH]ncc12)Nc1nc(-c2ccc(F)c(F)c2)cs1	–	–	–	·	33.1	–	–
O=C(NC(=S)NCc1ccc(F)cc1)c1ccccc1	–	–	·	·	–	–	·
COc1ccc(C(=O)COC(=O)Cn2c(C)csc2=O)c(OC)c1	–	–	–	–	–	–	·
